From ChEMBL document CHEMBL4680077, “Differentiation of skeletal osteogenic progenitor cells to osteoblasts with 3,4-diarylbenzopyran based amide derivatives: Novel osteogenic agents” (Eur J Med Chem, 2016)
Active and inactive are the calls of the source. The rule behind the calls is not given here.

How the values were obtained:
[1] = Acute toxicity in Swiss albino mouse assessed as relative spleen weight at 5 mg/kg, po measured after 7 days (reference value: 0.73 +/- 0.14 %); type: organism-based; conditions: in vivo, 168 h, time 7 day
[2] = Toxicity in ovariectomized BALB/c mouse assessed as uterine estrogenicity by measuring uterine weights at 1 to 10 mg/kg, po administered for 30 days and measured on day 30; type: organism-based; conditions: in vivo, 720 h, dose 1-10 mg/kg, time 30 day
Summary of the method: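 Six-to-eight-week-old balb/c mice (n = 10) were ovariectomized and dosed orally for 30 consecutive days: test agent at 1 or 10 mg kg-1 day-1, or 17β-E2 at 0.01 mg kg-1 day-1. Uterine weights were recorded and compared with the Ovx vehicle group; mean ± SEM.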

[3] = Acute toxicity in Swiss albino mouse assessed as SGPT level at 5 mg/kg, po measured after 7 days (reference value: 14.04 +/- 1.45 U/L); type: organism-based; conditions: in vivo, 168 h, time 7 day
Calvarial osteoblast [4] = assay: Induction of osteoblast differentiation in mouse calvarial osteoblast assessed as increase in ERbeta expression at 1 pM incubated for 48 hrs by Western blot analysis; type: functional, cell-based
Summary of the method: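 Calvarial osteoblasts at 60–70% confluence were treated ± compound for 48 h, with 100 pM E2 as positive control. Lysates (30 µg protein) were resolved on 10% SDS-PAGE, transferred to PVDF and probed for ER-α and ER-β with HRP secondaries and ECL detection. Bands were quantified by densitometry normalized to β-actin.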

[5] = Acute toxicity in Swiss albino mouse assessed as relative testes weight at 5 mg/kg, po measured after 7 days (reference value: 0.62 +/- 0.03 %); type: organism-based; conditions: in vivo, 168 h, time 7 day
[6] = Acute toxicity in Swiss albino mouse assessed as haemoglobin level at 1000 mg/kg, po measured after 7 days (reference value: 10.86 +/- 0.87 g/dL); type: organism-based; conditions: in vivo, 168 h, time 7 day
[7] = Acute toxicity in Swiss albino mouse assessed as haemoglobin level at 5 mg/kg, po measured after 7 days (reference value: 10.86 +/- 0.87 g/dL); type: organism-based; conditions: in vivo, 168 h, time 7 day
[8] = Acute toxicity in Swiss albino mouse assessed as absolute kidney weight at 1000 mg/kg, po measured after 7 days (reference value: 0.29 +/- 0.02 g); type: organism-based; conditions: in vivo, 168 h, time 7 day
[9] = Acute toxicity in Swiss albino mouse assessed as absolute spleen weight at 5 mg/kg, po measured after 7 days (reference value: 0.17 +/- 0.03 g); type: organism-based; conditions: in vivo, 168 h, time 7 day
[10] = Acute toxicity in Swiss albino mouse assessed as absolute uterus weight at 5 mg/kg, po measured after 7 days (reference value: 0.27+/- 0.07 g); type: organism-based; conditions: in vivo, 168 h, time 7 day
[11] = Acute toxicity in Swiss albino mouse assessed as eosinophil count at 5 mg/kg, po measured after 7 days (reference value: 6.34 +/- 1.04 %); type: organism-based; conditions: in vivo, 168 h, time 7 day
[12] = Acute toxicity in Swiss albino mouse assessed as ALKP level at 50 mg/kg, po measured after 7 days (reference value: 379.25 +/- 27.08 U/L); type: organism-based; conditions: in vivo, 168 h, time 7 day
Calvarial osteoblast [13] = assay: Induction of osteoblast differentiation in mouse calvarial osteoblast assessed as increase in BMP-2 mRNA expression at 1 pM incubated for 48 hrs by qPCR analysis; type: functional, cell-based
Summary of the method: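 Calvarial osteoblasts were treated at 1 pM for 24 and 48 h. Total RNA was extracted with TRIzol, and cDNA was made from 2 µg RNA. qPCR ran 40 cycles for BMP-2, RUNX-2, OCN and collagen type 1, with normalization to GAPDH. Mean ± SEM of three independent experiments.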

[14] = Acute toxicity in Swiss albino mouse assessed as absolute kidney weight at 300 mg/kg, po measured after 7 days (reference value: 0.29 +/- 0.02 g); type: organism-based; conditions: in vivo, 168 h, time 7 day
[15] = Acute toxicity in Swiss albino mouse assessed as absolute heart weight at 50 mg/kg, po measured after 7 days (reference value: 0.12 g); type: organism-based; conditions: in vivo, 168 h, time 7 day
[16] = Acute toxicity in Swiss albino mouse assessed as body weight at 300 mg/kg, po observed on day 1 (reference value: 20.38 +/- 0.24 g); type: organism-based; conditions: in vivo, 24 h, time 1 day
[17] = Acute toxicity in Swiss albino mouse assessed as albumin level at 1000 mg/kg, po measured after 7 days (reference value: 3.24 +/- 0.30 g/dL); type: organism-based; conditions: in vivo, 168 h, time 7 day
[18] = Acute toxicity in Swiss albino mouse assessed as relative lung weight at 1000 mg/kg, po measured after 7 days (reference value: 0.70 +/- 0.08 %); type: organism-based; conditions: in vivo, 168 h, time 7 day
[19] = Acute toxicity in Swiss albino mouse assessed as relative kidney weight at 300 mg/kg, po measured after 7 days (reference value: 1.25 +/- 0.08 %); type: organism-based; conditions: in vivo, 168 h, time 7 day
Mus musculus = assay: In vivo osteogenic activity in ovariectomized BALB/c mouse assessed as decrease in serum CTx at 1 to 10 mg/kg, po via gavage administered for 30 days; type: functional, organism-based; conditions: dose 1-10 mg/kg, time 30.0 day
Summary of the method: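 Eight-week-old female balb/c mice were ovariectomized and dosed once daily by oral gavage at 1 or 10 mg kg-1 in vehicle (gum acacia in water) for 30 days; sham and Ovx vehicle groups served as controls. Serum CTx and osteocalcin were assayed in duplicate. n = 10 per group; mean ± SEM.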

[20] = Tmax in Sprague-Dawley rat at 1 mg/kg, po measured upto 24 hrs by LC-MS/MS analysis; type: ADME, organism-based; conditions: in vivo
Summary of the method: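 Female Sprague-Dawley rats (n = 4), fasted overnight 12–14 h, dosed orally at 1 mg kg-1 as a 0.25% CMC suspension and fed 3 h post-dose. Retro-orbital blood was taken from 0.25 to 24 h. Plasma was hexane-extracted and assayed by LC-MS/MS. Cmax and Tmax were read from the data; other parameters came from non-compartmental analysis. Mean ± S.D.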

[21] = Acute toxicity in Swiss albino mouse assessed as absolute testes weight at 300 mg/kg, po measured after 7 days (reference value: 0.15+/- 0.01 g); type: organism-based; conditions: in vivo, 168 h, time 7 day
[22] = Acute toxicity in Swiss albino mouse assessed as lymphocyte count at 5 mg/kg, po measured after 7 days (reference value: 37.97 +/- 1.80 %); type: organism-based; conditions: in vivo, 168 h, time 7 day
[23] = Acute toxicity in Swiss albino mouse assessed as mortality at 5 to 1000 mg/kg, po measured after 7 days; type: organism-based; conditions: in vivo, 168 h, dose 5-1000 mg/kg, time 7 day
Summary of the method: (§1)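 Acute oral toxicity per OECD guidelines 420, 423 and 425. Swiss albino mice received a single oral dose at 5, 50, 300 or 1000 mg kg1 body weight, with vehicle controls. Animals were watched for morbidity, mortality and observational changes over 7 days. Tail-vein blood was then taken for hematology and serum biochemistry. Organs were inspected at sacrifice. n = 6 per group.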

[24] = Acute toxicity in Swiss albino mouse assessed as observational changes at 5 to 1000 mg/kg, po measured after 7 days; type: organism-based; conditions: in vivo, 168 h, dose 5-1000 mg/kg, time 7 day; summary of the method: as §1
[25] = Acute toxicity in Swiss albino mouse assessed as basophil count at 50 mg/kg, po measured after 7 days (reference value: 1.50 +/- 0.29 %); type: organism-based; conditions: in vivo, 168 h, time 7 day
[26] = Acute toxicity in Swiss albino mouse assessed as absolute brain weight at 1000 mg/kg, po measured after 7 days (reference value: 0.37 +/- 0.02 g); type: organism-based; conditions: in vivo, 168 h, time 7 day

**Q.** For `CCCCN(C)C(=O)CCCCOc1ccc([C@H]2c3ccc(OC)cc3OC(C)(C)[C@@H]2c2ccccc2)cc1`, which Activity [1] is on record?
**A.** The Activity was 0.46%.

**Q.** What about the Activity [2] of the same compound?
**A.** Its Activity is “Non-Toxic”.

**Q.** And the Activity [3]?
**A.** Its Activity is 17.44 U/L.

**Q.** And the Activity (Calvarial osteoblast [4])?
**A.** Its Activity is “Active”.

**Q.** What about the Activity [5] of the same compound?
**A.** The Activity was 0.6%.

**Q.** What about the Activity [6] of the same compound?
**A.** Its Activity is 11.35 g/dL.

**Q.** What about the Activity [7] of the same compound?
**A.** The Activity was 12.94 g/dL.

**Q.** What about the Activity [8] of the same compound?
**A.** The Activity was 0.29 g.

**Q.** What about the Activity [9] of the same compound?
**A.** Its Activity is 0.11 g.

**Q.** And the Activity [10]?
**A.** Its Activity is 0.3 g.

**Q.** And the Activity [11]?
**A.** The Activity was 8.35%.

**Q.** What about the Activity [12] of the same compound?
**A.** Its Activity is 306.33 U/L.

**Q.** What about the Activity (Calvarial osteoblast [13]) of the same compound?
**A.** The Activity was “Active”.

**Q.** What about the Activity [14] of the same compound?
**A.** The Activity was 0.27 g.

**Q.** What about the Activity [15] of the same compound?
**A.** Its Activity is 0.12 g.

**Q.** What about the Activity [16] of the same compound?
**A.** Its Activity is 19.61 g.

**Q.** And the Activity [17]?
**A.** The Activity was 3.98 g/dL.

**Q.** What about the Activity [18] of the same compound?
**A.** The Activity was 0.75%.

**Q.** And the Activity [19]?
**A.** The Activity was 1.14%.

**Q.** What about the Activity (Mus musculus) of the same compound?
**A.** Its Activity is “Active”.

**Q.** What about the Tmax [20] of the same compound?
**A.** Its Tmax is 1.5 h.

**Q.** What about the Activity [21] of the same compound?
**A.** The Activity was 0.14 g.

**Q.** And the Activity [22]?
**A.** Its Activity is 39.08%.

**Q.** What about the Activity [23] of the same compound?
**A.** Its Activity is “Non-Toxic”.

**Q.** What about the Activity [24] of the same compound?
**A.** Its Activity is “Non-Toxic”.

**Q.** And the Activity [25]?
**A.** Its Activity is 0.5%.

**Q.** And the Activity [26]?
**A.** The Activity was 0.33 g.
